Laboratory results reported in PubChem BioAssay.
Values without a mark were called inactive. Results filed as inconclusive are left out. The source made the active and inactive calls.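 Rule for the calls, unless noted: active = viability increase at or above a cutoff of the median across tested compounds plus 3 SD (cut at about 8.5% in these data, passing the limit was not always enough); inconclusive = some gains above the cutoff, reason not given; inactive = the rest.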

Assays:
[1] = OD615 S. cerevisiae growth inhibition, permissive medium, pilot counter-assay, permissive growth control for S. cerevisiae lifespan shortening project (AID 705;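 active = growth inhibition above 25% in both replicates, a cutoff set 3 SD above the mean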); settings: OD615, 24 h, at 10 µM, active compounds read high
Summary of the method: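 System: Engineered DeaD yeast | Buffer or medium: SC raffinose/galactose permissive medium | Incubation: Cells pre-grown 4 h, then 24 h compound exposure, 30 °C humidified | Measured by: Absorbance (optical density) at 615 nm | Read-out: Reduction in yeast growth (OD615)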

[2] = Restrictive medium S. cerevisiae growth inhibition, OD615, pilot screen of yeast lifespan reduction project, restrictive growth control (AID 706;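 active = growth inhibition above a set limit, 3 SD over mean compound inhibition, in both replicates, cut at about 43% in these data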;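 note: modified DeaD lifespan yeast strain shifted to restrictive glucose medium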); settings: OD615, 48 h, at 10 µM, active compounds read high
Summary of the method: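 Material: modified S. cerevisiae; Medium: glucose-based CSMM-D restrictive medium; Compound dosing: one concentration, 10 µM final, 0.25% DMSO; Incubation: 48 h compound exposure at 30 °C; Measured by: OD615.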

[3] = viability gain of MRP-1-high H69AR cells under doxorubicin, pilot screen, MRP-1 activator project, CellTiter-Glo, duplicate (AID 807); settings: H69AR viability with doxorubicin, CellTiter-Glo luminescence; at 10 µM; active compounds read high;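 note: compound pretreatment 18-22 h then 72 h combined with doxorubicin; 0% = doxorubicin alone and 100% = vehicle without doxorubicin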
[4] = growth suppression of beta-catenin knockout HCT116, pilot screen, human colon tumor cells (AID 823;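 active = cell viability at or below a set limit in both duplicate runs, the limit being the all-compound median minus 4 SD, cut at about 23% in these data, passing the limit was not always enough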;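 note: 0% = wells killed by 20 µM Hyamine and 100% = untreated DMSO cell wells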); settings: CellTiter-Glo, 60 h, at 10 µM, active compounds read low
[5] = growth suppression of PTEN-deleted HCT116, pilot screen, cell-based, HCT116 clonal line, CellTiter-Glo (AID 824;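 active = viability at or below 27.92% in each of two runs, the all-compound median minus 4 SD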;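 note: 0% = 20 µM Hyamine control and 100% = vehicle cell control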); settings: 60 h, at 10 µM, active compounds read low
[6] = inhibitors of the yeast RAM network, pilot screen, dse1pr::URA3 reporter, 5-FOA selection (AID 869;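 active = inhibition over a set limit, the all-compound mean plus 3 SD, in both replicate runs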;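 note: 0% = DMSO wells with no growth and 100% = 10 µM 1-NA-PP1 with full growth; RAM network block rescues cells from 5-FOA so hits raise OD615 growth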); settings: S. cerevisiae dse1pr::URA3 5-FOA growth, OD615, 2 d; at 10 µM; active compounds read high; strain carries analog-sensitive mutant Cbk1 kinase
[7] = RAM signaling pathway blockade in yeast – S. cerevisiae, Pdr1DBD-CYC8 efflux-inhibited sensitized strain, primary screen (AID 1298;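 active = RAM network inhibition above 8.4% in each of two replicates, 3 SD over the compound average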;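 note: 0% = DMSO untreated cells without growth and 100% = 10 µM 1-NA-PP1 full growth; higher means more yeast growth rescued from 5-FOA killing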); settings: S. cerevisiae cbk1-as DSE1-URA3 strain, 5-FOA growth OD615, 2 d; at 50 µM; active compounds read high

| SMILES | growth inhibition [1] [%] | growth inhibition [2] [%] | viability increase [3] | viability [4] [%] | viability [5] [%] | inhibition [6] [%] | RAM network inhibition [7] [%] |
| --- | --- | --- | --- | --- | --- | --- | --- |
| CCOC(=O)N1CCC(NC(=O)C2CCCN(Cc3nc(-c4cccc(Cl)c4)oc3C)C2)CC1 (configuration not stated) | -13.4 | -23.4 | -5.39% | 40.4 | 49.5 | 0.715 | 3.95 |
| Cc1ccc(-c2csc(N3CCC(C(N)=O)(N4CCCCC4)CC3)n2)cc1 | 6.21 | -8.75 | -1.76% | 75.5 | 75 | -0.445 | 2.58 |
| O=C(NCCc1ccccc1)c1ccncc1 | -5.38 | 4.46 | -0.91% | 88.8 | 93.5 | 1.67 | 0.86 |
| O=C1OC(Nc2nc3ccccc3s2)c2ccccc21 (configuration not stated) | -2.46 | 6.6 | 0.26% | 101 | 101 | 0.67 | 0.48 |
| COc1ccc(N2CCN(c3cc(C)c4ccc(O)cc4n3)CC2)cc1 | 3.12 | 10.5 | -2.1% | 75.7 | 79.8 | 0.39 | 6.62 |
| COc1ccc(N2CC(C(=O)Nc3ccc(S(=O)(=O)Nc4nc(C)cc(C)n4)cc3)CC2=O)cc1 (configuration not stated) | -8.26 | -7.87 | -1.39% | 100 | 91.4 | 1 | 2.5 |
| Cc1ccc(C(C)C)c(OCc2nc(-c3nonc3N)no2)c1 | -13 | -14.4 | 8.48% (active) | 88.3 | 81.2 | 1.71 | 3.09 |
| CCOC(=O)c1c(C)oc2cc(Br)c(OC(C)C(=O)OCC)cc12 (configuration not stated) | -10.4 | -5.88 | -0.93% | 85.4 | 92 | 1.76 | 0.98 |
| Cc1ccc(C)c2[nH]c(=O)c(CCNC(=O)CC(C)C)cc12 | -2.83 | -10.7 | -1.74% | 103 | 108 | 1.75 | 8.88 |
| O=c1[nH]c(=S)[nH]nc1Cc1ccccc1 | -10 | 13.4 | -0.79% | 101 | 98.2 | 0.12 | 6.46 |
| CC(=O)Cc1nsc(NC(=O)C2Cc3ccccc3C(=O)O2)n1 (configuration not stated) | -15.5 | -1.69 | -1.57% | 102 | 100 | 0.45 | 6.74 |
| Cc1ccc(-c2nn(CC(=O)O)c(=O)c3ccccc23)cc1 | -19.3 | -13.9 | 1.3% | 104 | 96.2 | 2.12 | 1.1 |
| CC(CCc1ccccc1)NC(=O)CN1CCOc2ccccc21 (configuration not stated) | -7.73 | -1.32 | -5.58% | 84.1 | 83.1 | 0.595 | 3.72 |
| COc1ccccc1NC(=O)c1c(NC(=O)c2ccco2)sc2c1CCC2 | -9.49 | -18.1 | -2.92% | 80.2 | 72 | 2.31 | 2.6 |
| COc1cccc(C(=O)N2CCSC2=S)c1 | -10.4 | 3.34 | -0.12% | 97 | 97.5 | 0 | -1.3 |
| O=C(NC1CCCCCC1)c1nnc(Cc2ccc(Cl)cc2)o1 | -12.1 | 0.195 | 2.9% | 95.2 | 94.5 | 1.31 | 2.19 |
| CCCC(=O)Nc1nnc(-c2ccc(Cl)s2)o1 | -6.95 | 2.92 | -3.1% | 95.6 | 91.2 | 1.61 | 1.6 |
| COC(=O)c1ccccc1Nc1cc(C)nc2nc(C)nn12 | -5.25 | 0.455 | -3.74% | 105 | 115 | -0.315 | 1.72 |

| SMILES | growth inhibition [1] [%] | growth inhibition [2] [%] | viability increase [3] | viability [4] [%] | viability [5] [%] | inhibition [6] [%] | RAM network inhibition [7] [%] |
| --- | --- | --- | --- | --- | --- | --- | --- |
| CCN(CC)C(=O)CSc1ccccc1N | -16.2 | -9.23 | -1.98% | 89.5 | 94.4 | 0.885 | 5.73 |
| Cc1cccc(NC(=O)COc2ccc(Br)cc2C)n1 | -4.42 | 1.1 | 1.07% | 92.9 | 90.5 | 0.655 | 5.6 |
| COCCNC(=O)CS(=O)Cc1nc(-c2ccccc2C)oc1C (configuration not stated) | -8.16 | 5.6 | -0.56% | 100 | 98 | 0.23 | 2.05 |
| COC(=O)C1C(O)=C(C=NCC(C)N=CC2=C(O)C(C(=O)OC)C(C)(C)CC2=O)C(=O)CC1(C)C (configuration not stated) | -4.88 | -3.87 | -0.55% | 92.4 | 93.7 | 2.5 | 0.9 |
| COc1cc2c(cc1OC)CN(C(=O)C(C)(C)C)CC2 | -8.97 | -7.4 | 0.45% | 105 | 96.7 | -0.13 | -0.98 |
| O=C(CCS(=O)(=O)c1cccc2nonc12)N1CCOCC1 | -6.54 | -14.3 | -2.16% | 88 | 100 | 2.56 | 2.65 |
| COc1cccc2c(=O)n(CC(=O)NC3CCCC3)ccc12 | -19.3 | -5.62 | -1.22% | 99.1 | 94 | -0.215 | 3.83 |
| CCC(C)OC(=O)C1=C(C)NC(=O)NC1c1ccc(F)cc1 (configuration not stated) | -8.18 | -18.7 | -2.13% | 97 | 92.7 | 1.36 | 2.77 |
| Cc1ccc(C(C)C)c(OCC(=O)N2CCOCC2)c1 | -10.1 | -20.3 | -0.67% | 99.3 | 91.4 | 1.69 | 1.97 |
| CCN(CC)S(=O)(=O)c1ccc(C(=O)Nc2ccc(OCC(=O)N3CCOCC3)cc2)cc1 | -6 | -11 | 0.35% | 86.6 | 95.4 | 0.185 | 4.45 |
| CN(CC(=O)N1CC=C(c2ccccc2)CC1)S(=O)(=O)c1ccc2c(c1)c(=O)n(C)c(=O)n2C | -1.64 | -12.2 | -3.46% | 94.1 | 80.3 | 0.26 | 5.04 |
| COc1ccc(Cl)cc1N(CC(=O)Nc1ccc2c(c1)OCCO2)S(C)(=O)=O | -2.33 | 0.055 | -2.78% | 92.7 | 89.4 | 3.33 | 2.8 |
| O=C1c2cccnc2C(=O)N1Cc1ccccc1 | -1.31 | -3.01 | -0.58% | 101 | 101 | 0.015 | 0.79 |
| Cc1ccccc1NCN1C(=O)C2C3C=CC(C3)C2C1=O (configuration not stated) | -11.2 | -18.2 | -2.43% | 86 | 96.2 | 3.66 | 0.48 |
| CCOc1cccc(-c2nc(C(N)=O)c3[nH]c(=O)n(-c4cccc(Cl)c4)c3n2)c1O | -2.52 | -7.1 | -2.06% | 101 | 93.1 | 0.85 | 2.67 |
| O=C1CSC(=O)N1CC(O)COc1ccc(Cl)cc1 (configuration not stated) | 0.955 | -20.5 | 3.19% | 102 | 91.9 | 0.995 | 1.1 |
| Cc1ccc(C2c3c(oc4cc(C)c(C)cc4c3=O)C(=O)N2CCCN2CCOCC2)cc1 (configuration not stated) | -5.16 | -18.6 | -4.87% | 83.3 | 90 | 3.33 | -0.94 |
| CC(CCc1ccco1)NC(=O)Cn1ncc2c(=O)oc3ccccc3c21 (configuration not stated) | -15.7 | -12.5 | -3.03% | 105 | 93.7 | 1.96 | 5.79 |
